In paper PMC2884008 (Chemistry & biology, 2010):
“Also recorded” adds a separate entry of the source. Like-named read-outs stand apart in the source and are kept apart here.

How the values were obtained:
[1] = biological target: T1, p300 HAT (Homo sapiens, UniProt Q09472, DEL1529-1560/M1652G); assay: direct radioactive 14C-acetyl-CoA transfer p300 HAT assay; format: biochemical; settings: for p300 HAT inhibition, in words: analogs compared with C646
T1 sequence (Q09472 with tags, fused parts or gaps DEL1529-1560/M1652G limits assumed): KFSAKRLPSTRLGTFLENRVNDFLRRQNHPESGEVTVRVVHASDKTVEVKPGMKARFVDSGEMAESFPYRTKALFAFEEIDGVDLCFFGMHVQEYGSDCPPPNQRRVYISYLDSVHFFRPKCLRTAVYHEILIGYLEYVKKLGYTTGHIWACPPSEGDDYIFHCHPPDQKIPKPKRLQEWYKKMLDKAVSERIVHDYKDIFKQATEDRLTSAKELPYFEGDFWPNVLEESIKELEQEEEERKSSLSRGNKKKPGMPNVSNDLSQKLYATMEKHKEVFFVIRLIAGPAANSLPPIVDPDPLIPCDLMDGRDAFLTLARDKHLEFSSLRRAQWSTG

[2] = biological target: PCAF histone acetyltransferase (Homo sapiens, UniProt Q92831); assay: coupled spectrophotometric PCAF assay; format: biochemical; settings: compound at 10 μM
[3] = system: melanoma line WM35; assay: 3H-thymidine incorporation in WM35; format: cell-based, human; settings: C646 10 μM or Lys-CoA-Tat 25 μM, 24 h
In short: (§1)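 Melanoma lines were grown in DMEM and NSCLC lines in RPMI 1640, both with 10% FBS, pen-strep and L-glutamine. About 5000 cells/well at ~60% sub-confluence were attached at 37°C, then exposed 24 h with DMSO at 0.2% in every condition. 3H-thymidine was added at 10 μCi/ml final for 5 h; cells were harvested onto filters and counted. Triplicates; counts normalized to pre-treatment counts.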

[4] = biological target: Rtt109 histone acetyltransferase (Saccharomyces cerevisiae, UniProt Q07794); assay: direct radioactive HAT assay with Rtt109/Vps75 complex; format: biochemical; settings: compound at 10 μM
In short: (§2)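 Enzyme: Rtt109/Vps75 70 ng, yGcn5 15 ng, SAS 300 ng, hMOZ 1 μg. After 10 min at 30°C, reactions were started with 20 μM 12C/14C-AcCoA (1:1) and run 2–4 min. Product was resolved by Tris-Tricine SDS-PAGE and quantified by autoradiography. Duplicates.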

[5] = system: WM983A; assay: cell cycle analysis by propidium iodide FACS, WM983A; format: cell-based, human; settings: 20 μM, 24 h
In short: (§3)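 Cells were exposed to 20 μM test compound or DMSO for 24 h. More than 10^6 cells were fixed in 70% ethanol at 4°C for ≥2 h, rehydrated in PBS and stained 20 min at 37°C with PI in 0.1% Triton X-100/PBS containing RNase A. DNA content was read by flow cytometry, and the S-phase fraction was taken as the read-out.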

[6] = system: WM35; assay: cell cycle analysis by propidium iodide FACS, WM35; format: cell-based, human; settings: 20 μM, 24 h
In short: as §3

[7] = system: p300 HAT mutant R1410A; assay: C646 inhibition of p300 HAT mutant R1410A; format: biochemical; settings: Ki = IC50/(S/Km+1)
[8] = thiol adduct formation by NMR and chromatography; format: physicochemical; settings: buffer conditions of the enzyme assay
[9] = system: p300 HAT mutant T1411A; assay: C646 inhibition of p300 HAT mutant T1411A; format: biochemical; settings: Ki = IC50/(S/Km+1)
[10] = system: p300 HAT mutant Y1467F; assay: C646 inhibition of p300 HAT mutant Y1467F; format: biochemical; settings: Ki = IC50/(S/Km+1)
[11] = system: lung cancer line H23; assay: 3H-thymidine incorporation in H23; format: cell-based, human; settings: C646 10 μM or Lys-CoA-Tat 25 μM, 24 h
In short: as §1

[12] = system: immortalized murine fibroblast cell line, NIH3T3; assay: 3H-thymidine incorporation in NIH3T3; format: cell-based; settings: 20 μM
[13] = system: three melanoma and three non-small cell lung cancer lines; assay: 3H-thymidine incorporation in cancer cell line panel; format: cell-based, human; settings: 24 h
In short: as §1

[14] = system: melanoma line WM983A; assay: 3H-thymidine incorporation in WM983A; format: cell-based, human; settings: 24 h
In short: as §1

[15] = biological target: MOZ histone acetyltransferase (Homo sapiens, UniProt Q92794); assay: direct radioactive HAT assay with hMOZ; format: biochemical; settings: compound at 10 μM
In short: as §2

[16] = biological target: GCN5 histone acetyltransferase (Saccharomyces cerevisiae, UniProt Q03330); assay: direct radioactive HAT assay with yeast GCN5; format: biochemical; settings: compound at 10 μM
In short: as §2

[17] = biological target: serotonin N-acetyltransferase (Ovis aries, UniProt Q29495); assay: coupled spectrophotometric AANAT assay; format: biochemical; settings: compound at 10 μM
[18] = system: p300 HAT mutant W1466F; assay: C646 inhibition of p300 HAT mutant W1466F; format: biochemical; settings: Ki = IC50/(S/Km+1)
[19] = system: WM983A cells; assay: global histone H3 acetylation in WM983A cells by western blotting; format: cell-based, human; settings: 6 h, increasing concentrations
[20] = system: C3H 10T1/2 mouse fibroblasts; assay: histone acetylation in mouse cells, western blots of SDS and acid-urea gels; format: cell-based
In short: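 C3H 10T1/2 fibroblasts were grown in DMEM/10% FCS at 37°C, 6% CO2, then made quiescent in 0.5% FCS for 18–20 h. TSA at 33 nM was added for the final 30 min where used. Histones were acid-extracted, run on SDS and acid-urea gels and western blotted.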

[21] = biological target: Sas histone acetyltransferase (Saccharomyces cerevisiae, UniProt P40963); assay: direct radioactive HAT assay with SAS complex; format: biochemical; settings: compound at 10 μM
In short: as §2

[22] = system: p300/CBP HAT; assay: p300 HAT inhibition, literature values; format: biochemical; settings: Ki compared with C646
[23] = biological target: p300/CBP HAT; settings: read-out: Ki for p300/CBP HAT, cited from earlier work

Sequence of GCN5 histone acetyltransferase (Q03330 whole entry): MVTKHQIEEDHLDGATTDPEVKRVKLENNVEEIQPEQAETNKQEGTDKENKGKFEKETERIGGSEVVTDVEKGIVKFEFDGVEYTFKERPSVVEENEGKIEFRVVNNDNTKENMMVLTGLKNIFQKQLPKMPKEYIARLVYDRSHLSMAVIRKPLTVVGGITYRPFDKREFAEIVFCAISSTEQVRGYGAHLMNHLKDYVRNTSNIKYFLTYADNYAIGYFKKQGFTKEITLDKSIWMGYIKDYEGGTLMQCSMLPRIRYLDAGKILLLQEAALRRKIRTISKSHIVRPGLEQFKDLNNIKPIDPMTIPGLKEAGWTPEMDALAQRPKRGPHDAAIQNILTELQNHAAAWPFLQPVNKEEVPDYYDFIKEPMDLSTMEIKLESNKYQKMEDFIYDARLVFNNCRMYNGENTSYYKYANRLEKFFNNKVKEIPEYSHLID
Sequence of Rtt109 histone acetyltransferase (Q07794 whole entry): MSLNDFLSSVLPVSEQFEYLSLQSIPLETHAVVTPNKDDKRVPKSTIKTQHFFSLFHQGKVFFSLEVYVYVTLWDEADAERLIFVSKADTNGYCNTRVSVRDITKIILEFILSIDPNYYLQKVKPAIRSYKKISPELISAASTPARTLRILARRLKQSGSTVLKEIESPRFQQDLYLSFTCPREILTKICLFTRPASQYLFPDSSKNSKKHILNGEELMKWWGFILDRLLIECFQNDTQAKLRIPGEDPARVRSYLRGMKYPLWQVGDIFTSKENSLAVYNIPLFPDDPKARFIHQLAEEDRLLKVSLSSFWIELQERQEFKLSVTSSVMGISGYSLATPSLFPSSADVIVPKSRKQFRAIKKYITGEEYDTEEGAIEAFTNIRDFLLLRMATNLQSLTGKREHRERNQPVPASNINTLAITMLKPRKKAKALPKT
Sequence of Rtt109 histone acetyltransferase (P53853 whole entry partner): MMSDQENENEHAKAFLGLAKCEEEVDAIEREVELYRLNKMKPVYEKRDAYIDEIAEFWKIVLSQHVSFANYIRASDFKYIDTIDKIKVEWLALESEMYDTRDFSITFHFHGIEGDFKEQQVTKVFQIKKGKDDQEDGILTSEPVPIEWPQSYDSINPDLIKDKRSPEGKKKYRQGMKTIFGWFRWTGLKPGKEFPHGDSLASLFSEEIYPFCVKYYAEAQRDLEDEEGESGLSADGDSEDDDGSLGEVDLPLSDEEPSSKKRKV
Sequence of PCAF histone acetyltransferase (Q92831 493-658 limits assumed): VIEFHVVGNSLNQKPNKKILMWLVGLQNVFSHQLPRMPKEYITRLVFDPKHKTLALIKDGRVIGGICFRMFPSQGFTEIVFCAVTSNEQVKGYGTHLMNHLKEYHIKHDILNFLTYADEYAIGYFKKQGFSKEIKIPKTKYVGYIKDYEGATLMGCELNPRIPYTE
Sequence of serotonin N-acetyltransferase (Q29495 whole entry): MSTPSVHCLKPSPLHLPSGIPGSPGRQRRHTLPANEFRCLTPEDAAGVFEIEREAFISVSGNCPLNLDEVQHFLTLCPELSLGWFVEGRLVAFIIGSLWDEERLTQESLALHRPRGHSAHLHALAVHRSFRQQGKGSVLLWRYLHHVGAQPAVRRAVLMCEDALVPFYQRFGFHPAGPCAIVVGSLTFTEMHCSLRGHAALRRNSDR
Sequence of Sas histone acetyltransferase (P40963 whole entry): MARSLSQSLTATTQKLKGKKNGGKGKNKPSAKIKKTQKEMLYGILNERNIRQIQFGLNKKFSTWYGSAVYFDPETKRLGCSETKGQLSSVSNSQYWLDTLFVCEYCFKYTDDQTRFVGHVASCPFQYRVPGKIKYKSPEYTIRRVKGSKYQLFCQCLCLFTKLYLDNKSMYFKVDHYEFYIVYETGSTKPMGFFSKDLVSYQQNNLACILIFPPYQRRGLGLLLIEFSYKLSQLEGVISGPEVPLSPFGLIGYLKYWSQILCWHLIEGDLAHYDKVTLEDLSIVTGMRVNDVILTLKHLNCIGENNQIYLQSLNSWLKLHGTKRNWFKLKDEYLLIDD
Sequence of Sas histone acetyltransferase (Q04003 whole entry partner): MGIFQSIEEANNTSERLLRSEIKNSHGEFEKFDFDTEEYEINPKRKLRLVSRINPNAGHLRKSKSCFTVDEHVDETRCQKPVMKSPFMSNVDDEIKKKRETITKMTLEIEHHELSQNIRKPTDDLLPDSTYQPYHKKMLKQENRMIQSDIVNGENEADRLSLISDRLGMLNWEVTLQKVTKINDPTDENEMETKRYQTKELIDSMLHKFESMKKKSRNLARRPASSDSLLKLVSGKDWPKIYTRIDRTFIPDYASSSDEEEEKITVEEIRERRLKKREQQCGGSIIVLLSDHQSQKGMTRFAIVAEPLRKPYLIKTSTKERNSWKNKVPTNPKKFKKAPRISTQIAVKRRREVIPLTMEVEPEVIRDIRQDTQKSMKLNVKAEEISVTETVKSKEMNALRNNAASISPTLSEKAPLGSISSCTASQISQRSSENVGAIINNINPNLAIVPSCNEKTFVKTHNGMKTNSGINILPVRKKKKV
Sequence of Sas histone acetyltransferase (Q99314 whole entry partner): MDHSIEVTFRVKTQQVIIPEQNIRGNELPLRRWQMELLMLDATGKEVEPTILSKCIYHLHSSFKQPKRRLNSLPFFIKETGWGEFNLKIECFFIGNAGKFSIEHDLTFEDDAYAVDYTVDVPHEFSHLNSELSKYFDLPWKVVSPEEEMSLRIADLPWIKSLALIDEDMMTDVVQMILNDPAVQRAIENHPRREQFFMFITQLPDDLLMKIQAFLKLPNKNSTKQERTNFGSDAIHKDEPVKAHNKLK
Sequence of MOZ histone acetyltransferase (Q92794 497-780 limits assumed): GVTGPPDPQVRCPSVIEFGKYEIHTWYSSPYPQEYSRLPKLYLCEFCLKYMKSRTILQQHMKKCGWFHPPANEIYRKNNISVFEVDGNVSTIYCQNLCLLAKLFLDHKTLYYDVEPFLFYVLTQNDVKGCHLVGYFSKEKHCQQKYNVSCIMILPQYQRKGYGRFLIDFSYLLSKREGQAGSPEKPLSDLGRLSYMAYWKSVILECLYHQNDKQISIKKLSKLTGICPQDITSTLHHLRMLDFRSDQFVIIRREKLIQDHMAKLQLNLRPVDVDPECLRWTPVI

## CC1=NN(c2ccc(C(N)=O)cc2)C(=O)C1=Cc1ccc(-c2cc(C)c(C)cc2[N+](=O)[O-])o1 [Compound 6a]
[1]
  p300 HAT inhibition, in words: well tolerated

## CC1=NN(c2cccc(C(=O)O)c2)C(=O)C1=Cc1ccc(-c2cc(C)c(C)cc2[N+](=O)[O-])o1 [Compound 6e]
[1]
  p300 HAT inhibition, in words: well tolerated

## CC1=NN(c2ccc(S(=O)(=O)O)cc2)C(=O)C1=Cc1ccc(-c2cc(C)c(C)cc2[N+](=O)[O-])o1 [Compound 6f]
[1]
  p300 HAT inhibition, in words: well tolerated

## CC1=NN(c2ccc(S(N)(=O)=O)cc2)C(=O)C1=Cc1ccc(-c2cc(C)c(C)cc2[N+](=O)[O-])o1 [Compound 6g]
[1]
  p300 HAT inhibition, in words: well tolerated

## COC(=O)c1ccc(N2N=C(C)C(=Cc3ccc(-c4cc(C)c(C)cc4[N+](=O)[O-])o3)C2=O)cc1 [Compound 6h]
[1]; relative IC50 referenced to C646
  weakening of p300 inhibitory potency compared with C646: > 15 fold

## COC(=O)c1cccc(N2N=C(C)C(=Cc3ccc(-c4cc(C)c(C)cc4[N+](=O)[O-])o3)C2=O)c1 [Compound 6i]
[1]
  p300 HAT inhibition, in words: well tolerated

## CC1=NN(c2ccc(C(=O)O)cc2)C(=O)C1=Cc1ccc(-c2cc(C)c(C)cc2CO)o1 [Compound 6l]
[1]
  p300 HAT inhibition, in words: substantial reduction in potency

## CC1=NN(c2ccc(C(=O)O)cc2)C(=O)/C1=C\c1ccc(-c2cc(C)c(C)cc2[N+](=O)[O-])o1 [Compound C646]
[2]
  inhibition of PCAF: less than 10%
[3]
  3H-thymidine incorporation: quite susceptible
[4]
  inhibition of Rtt109: less than 10%
[5]
  cell cycle effect: G1-S cell cycle arrest; also recorded: decrease in %S phase
[6]
  cell cycle effect: G1-S cell cycle arrest; also recorded: decrease in %S phase
[7]
  increase of apparent Ki versus wild type p300: at least 2 fold
[8]
  thiol adduct formation with DTT or beta-mercaptoethanol: no evidence of reaction
[9]
  increase of apparent Ki versus wild type p300: at least 2 fold
[10]
  increase of apparent Ki versus wild type p300: at least 2 fold
[11]
  3H-thymidine incorporation: quite susceptible
[12]
  3H-thymidine incorporation / cell proliferation: not inhibited; also recorded: does not have a significant inhibitory effect
[13]; C646 10 μM
  3H-thymidine incorporation: capable of reducing; also recorded: Two out of three non-small cell lung adenocarcinoma cell lines demonstrate significant growth inhibition
[14]; read-out: IC50 for 3H-thymidine incorporation
  IC50: 10 to 20 µM
[14]; up to 20 μM
  cell proliferation via 3H-thymidine incorporation: inhibits WM983A melanoma cell proliferation
[15]
  inhibition of MOZ: less than 10%
[16]
  inhibition of GCN5: less than 10%
[17]
  inhibition of serotonin N-acetyltransferase: less than 10%
[18]
  increase of apparent Ki versus wild type p300: 7 fold
[19]
  global histone H3 acetylation: dose-dependent reduction; also recorded: blocks H3 acetylation
[20]; 25 μM, 1-3 h, H3K9ac, H4K12ac
  basal acetylation levels of H3 and H4: slightly diminished; also recorded: reduces histone H3 and H4 acetylation levels
[20]; 25 μM, 1-3 h before TSA (33 nM, final 30 min)
  TSA-inducible acetylation of H3 and H4: virtually completely inhibits; also recorded: abrogates TSA-induced acetylation
[21]
  inhibition of Sas: less than 10%

## COc1ccc(C(=O)C2=C3OC(C)(C)[C@@H](CC=C(C)C)C[C@@]34C[C@@H](CC=C(C)C)C(C)(C)[C@@](CC=C(C)C)(C2=O)C4=O)cc1O [LTK14]
[22]
  fold weaker than C646: about 12 fold
[23]; ref Mantelingu et al., 2007, Arif et al., 2009
  Ki: 5.1 µM

## CC(=O)N[C@@H](CCCCNC(=O)CSCCNC(=O)CCNC(=O)[C@H](O)C(C)(C)COP(=O)(O)OP(=O)(O)OC[C@H]1O[C@@H](n2cnc3c(N)ncnc32)[C@H](O)[C@@H]1OP(=O)(O)O)C(N)=O [Lys-CoA]
[22]
  fold more potent than C646: 20 fold
[23]; ref Lau et al., 2000
  Ki: 0.02 µM

## CC(/C=C/C(=O)NO)=C\[C@@H](C)C(=O)c1ccc(N(C)C)cc1 [TSA, trichostatin A, reference compound]
[20]; TSA 33 nM, 30 min
  H3 and H4 acetylation after HDAC inhibitor: increased H3 and H4 acetylation

## Ac-Asp-Asp-Asp-Asp-Tat [Ac-DDDD-Tat, reference compound]
[1]
  p300 HAT inhibition, in words: lack p300 inhibitory properties
[13]
  3H-thymidine incorporation, control compounds: no effects
